Laboratory results published in publication PMC5958747 (Endocrine Connections, 2018).
Marks after values point to notes of the source that are not given here.

How the values were obtained:
[1] = test system: MNU-induced mammary tumours; assay: N-methyl-N-nitrosourea; format: in vivo, female Sprague-Dawley rats; conditions: for increase of mammary tumour number in tumour-bearing rats compared with controls: end of study, significant for glargine only; for number of tumours per rat (tumour multiplicity, all rats): including rats bearing no tumour, 15 U/kg/day s.c. 5 days a week, at 6 weeks of treatment, high-fat diet, MNU, mean ± S.E.M., n = 30 per group
[2] = format: in vivo, female Sprague-Dawley rats; conditions: for Final body weight: after 6 weeks of 15 U/kg s.c. 5 days per week; for Final body weight / Food intake / Body weight increase: mean ± S.E.M., n = 30; for Food intake: average over the treatment period; for Body weight increase: over 6 weeks of treatment; for blood glucose levels before the injection vs control or detemir groups: over the treatment period, n = 30 per group
Procedure, shortened: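 Female Sprague-Dawley rats on a high-fat diet (40% of calories) from 4 weeks of age were given MNU 485 μmol/kg s.c. 1 week later. Light cycle was shifted to 13:00–01:00 h. At 9 weeks, rats were randomised (n = 30/group) to saline or insulin s.c. at 11:00–12:00 h, 5 days/week, ramped 5→10→15 U/kg. Tail-nick glucometer glucose was taken before and 4 h post-injection three times weekly. Data are mean ± s.e.m., analysed by ANOVA and Waller–Duncan test.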

[3] = test system: Akt (phospho-Ser473-Akt / total Akt); assay: Western blot of phosphorylated and total Akt in mammary tumours; format: in vivo, female Sprague-Dawley rats; conditions: mammary tumours 4 h after last s.c. injection, 15 U/kg
Procedure, shortened: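 High-fat-fed, MNU-treated female Sprague-Dawley rats received saline or insulin s.c. 5 days/week for 6 weeks. Palpable mammary tumours were collected under ketamine/xylazine/acepromazine anaesthesia 4 h after the last injection, halved, and one half was snap-frozen in liquid nitrogen for Western blotting of phosphorylated and total Akt.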

[4] = format: in vivo, female Sprague-Dawley rats; conditions: 15 U/kg s.c.; for steady plasma concentrations (unit/L) up to: high-fat-fed rats, n = 6, unmetabolised glargine
[5] = ref not given, cited from earlier work

Substance | increase of mammary tumour number in tumour-bearing rats compared with controls [1] | Final body weight [2] [g] | Food intake [2] [g/day] | Body weight increase [2] | blood glucose levels before the injection vs control or detemir groups [2] | number of tumours per rat (tumour multiplicity, all rats) [1] | ratio of phosphorylated (active) Akt to total Akt vs control group [3] | steady plasma concentrations (unit/L) up to [4] | peak of glucose-lowering action ([4]; insulin-resistant rats, partial recovery of plasma glucose at 9 h) [h] | sustained action after subcutaneous injection in humans ([5]; humans) | sustained action after subcutaneous injection ([5]; species not given, general statement)
NPH: NPH (unmodified human insulin), purchased from Eli Lilly, Canada | approximately doubled | 346 ± 7 | 21.1 ± 1.4 | 98.7 ± 4.5^a g | slightly higher |  |  |  |  |  | 
detemir | approximately doubled | 338 ± 6 | 19.7 ± 0.8 | 80.7 ± 3.9 g |  | 1.4 ± 0.4 | higher | up to 9 h |  |  | 
glargine | 2 fold | 343 ± 5 | 21.1 ± 1.2 | 93.8 ± 4.4 g | slightly higher | 1.5 ± 0.4 | higher | up to 9 h | 1.5 to 4 | over 20 h | up to 24 h
